Assay [1] has as its target Voltage-dependent N-type calcium channel subunit alpha-1B (Homo sapiens, UniProt Q00975). The assay is described as follows: In vitro inhibition of N-type calcium channels in IMR-32 cells. It counts as cell-based. An outline of the steps:
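N-type channel block was assessed in IMR-32 cells. Cells in suspension were loaded with fura-2/AM for 30 min at 37 °C, and calcium influx ([Ca²⁺]i) was measured. IC50 values are means of multiple determinations, each performed in duplicate.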

For assay [2], the system named is L-type calcium channel (Mus musculus). The assay is described as follows: In vitro inhibition of L-type calcium channels in AtT-20 cells. The settings on record: att20.
A short description of assay [3]: In vitro inhibition of L-type calcium channels in AtT-20 cells. It counts as functional, cell-based, Mus musculus. To be noted: att20. The essentials:
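Mouse pituitary tumour AtT-20/D16v-F2 cells, grown in DMEM with 10% FBS and penicillin–streptomycin, served as the L-type channel source. Cells in suspension were loaded with fura-2/AM for 30 min at 37 °C, and calcium influx ([Ca²⁺]i) was read fluorometrically. IC50 values are means of multiple determinations, each run in duplicate.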

This passage reports IC50 results from ChEMBL document CHEMBL1135246, “Structure-activity study of L-cysteine-based N-type calcium channel blockers: optimization of N- and C-terminal substituents” (Bioorg Med Chem Lett, 2002).

A word on the IC50: it is the midpoint of a concentration-inhibition curve.

Sequence of Voltage-dependent N-type calcium channel subunit alpha-1B (Q00975 whole entry): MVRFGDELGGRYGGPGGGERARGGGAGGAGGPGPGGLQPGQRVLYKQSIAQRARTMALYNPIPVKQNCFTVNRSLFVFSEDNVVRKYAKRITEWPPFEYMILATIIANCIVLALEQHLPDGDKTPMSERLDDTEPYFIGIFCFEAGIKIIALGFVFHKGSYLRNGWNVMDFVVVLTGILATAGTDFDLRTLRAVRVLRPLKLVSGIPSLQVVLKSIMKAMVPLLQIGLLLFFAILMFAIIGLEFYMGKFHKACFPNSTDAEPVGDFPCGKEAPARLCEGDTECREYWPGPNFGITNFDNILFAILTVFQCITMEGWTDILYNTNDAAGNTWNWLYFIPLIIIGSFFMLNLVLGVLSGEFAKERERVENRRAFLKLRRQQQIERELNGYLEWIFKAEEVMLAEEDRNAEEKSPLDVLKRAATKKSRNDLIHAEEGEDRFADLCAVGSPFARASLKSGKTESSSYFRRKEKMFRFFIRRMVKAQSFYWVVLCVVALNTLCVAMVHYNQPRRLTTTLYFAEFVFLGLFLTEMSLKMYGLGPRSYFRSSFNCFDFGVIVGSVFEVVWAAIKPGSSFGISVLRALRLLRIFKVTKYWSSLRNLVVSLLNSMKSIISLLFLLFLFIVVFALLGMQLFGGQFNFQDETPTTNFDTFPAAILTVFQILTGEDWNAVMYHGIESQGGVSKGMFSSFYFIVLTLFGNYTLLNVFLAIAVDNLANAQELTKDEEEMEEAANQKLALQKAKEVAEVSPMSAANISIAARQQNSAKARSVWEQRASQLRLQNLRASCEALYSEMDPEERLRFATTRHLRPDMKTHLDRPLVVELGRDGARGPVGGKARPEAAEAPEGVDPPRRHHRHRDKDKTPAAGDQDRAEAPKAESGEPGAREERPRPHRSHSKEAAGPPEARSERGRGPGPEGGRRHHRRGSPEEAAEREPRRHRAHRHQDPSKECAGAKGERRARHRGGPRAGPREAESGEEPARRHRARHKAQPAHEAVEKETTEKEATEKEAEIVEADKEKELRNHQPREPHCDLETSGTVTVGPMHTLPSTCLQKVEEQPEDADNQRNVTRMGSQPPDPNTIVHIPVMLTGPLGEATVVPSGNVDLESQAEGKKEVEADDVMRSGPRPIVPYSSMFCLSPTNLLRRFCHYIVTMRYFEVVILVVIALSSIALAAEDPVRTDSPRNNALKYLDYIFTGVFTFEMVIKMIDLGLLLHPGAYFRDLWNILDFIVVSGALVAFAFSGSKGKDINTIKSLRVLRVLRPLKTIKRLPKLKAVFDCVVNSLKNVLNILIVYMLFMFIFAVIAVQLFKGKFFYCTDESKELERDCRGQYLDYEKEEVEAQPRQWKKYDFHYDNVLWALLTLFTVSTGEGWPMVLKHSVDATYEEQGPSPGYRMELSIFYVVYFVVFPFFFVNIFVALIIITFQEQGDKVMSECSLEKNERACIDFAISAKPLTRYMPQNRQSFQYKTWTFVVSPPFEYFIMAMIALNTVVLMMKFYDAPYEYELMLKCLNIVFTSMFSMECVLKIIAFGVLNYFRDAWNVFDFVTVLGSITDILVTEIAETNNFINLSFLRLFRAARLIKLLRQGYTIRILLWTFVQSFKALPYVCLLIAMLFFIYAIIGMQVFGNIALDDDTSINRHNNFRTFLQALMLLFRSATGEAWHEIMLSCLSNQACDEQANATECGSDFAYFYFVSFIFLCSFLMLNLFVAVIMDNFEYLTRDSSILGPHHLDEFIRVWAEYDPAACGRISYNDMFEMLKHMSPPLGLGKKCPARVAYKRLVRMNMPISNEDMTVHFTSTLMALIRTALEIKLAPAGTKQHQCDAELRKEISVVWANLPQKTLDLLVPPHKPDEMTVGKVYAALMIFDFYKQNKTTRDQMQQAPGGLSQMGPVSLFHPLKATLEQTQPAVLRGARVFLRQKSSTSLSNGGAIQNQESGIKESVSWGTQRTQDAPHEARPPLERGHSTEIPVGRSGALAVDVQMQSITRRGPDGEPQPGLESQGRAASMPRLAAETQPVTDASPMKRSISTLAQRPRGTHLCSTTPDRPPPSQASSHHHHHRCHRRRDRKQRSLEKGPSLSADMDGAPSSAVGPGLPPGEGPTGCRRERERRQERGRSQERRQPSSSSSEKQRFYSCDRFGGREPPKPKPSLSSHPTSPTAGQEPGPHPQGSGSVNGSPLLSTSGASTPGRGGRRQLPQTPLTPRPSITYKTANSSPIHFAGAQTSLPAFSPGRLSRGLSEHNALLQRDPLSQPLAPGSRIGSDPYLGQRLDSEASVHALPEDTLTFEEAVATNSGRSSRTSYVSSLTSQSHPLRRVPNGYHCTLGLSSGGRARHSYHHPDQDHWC

On to `CC(C)(C)OC(=O)N1CSC[C@H]1C(=O)N[C@@H](CSCC1CCCCC1)C(=O)NCc1ccc(OCc2ccccc2)cc1`, for which the IC50 in assay [1] turned out to be 500 nM; in assay [2], 1500 nM. Take `COc1ccc(CNC(=O)[C@H](CSCC2CCCCC2)NC(=O)C2CCCC2)cc1`: the IC50 in assay [3] is 2300 nM; in assay [1], 920 nM. Consider `CC(C)COC(=O)N1CSC[C@H]1C(=O)N[C@@H](CSCC1CCCCC1)C(=O)NCc1ccc(Oc2ccccc2)cc1`, for which the IC50 in assay [1] was 360 nM; in assay [2], 1200 nM. In the case of `C=CCOC(=O)N1CSC[C@H]1C(=O)N[C@@H](CSCC1CCCCC1)C(=O)NCc1ccc(Oc2ccccc2)cc1`, the IC50 was determined as 330 nM in assay [1] and 440 nM in assay [2]. As for `COc1ccc(CNC(=O)[C@@H](N)CSCC2CCCCC2)cc1`, the half-inhibitory concentration (IC50) in assay [1] was determined as 5800 nM. `COc1ccc(CNC(=O)[C@H](CSCC2CCCCC2)NC(=O)CC(C)C)cc1`: the figures for the IC50 in assay [3] and in assay [1] were 2700 nM and 1200 nM, respectively. As to `CC(C)(C)OC(=O)N1CSC[C@H]1C(=O)N[C@@H](CSCC1CCCCC1)C(=O)NCc1ccc([N+](=O)[O-])cc1`, the values for the IC50 in assay [1] and in assay [2] were 600 nM and 500 nM, respectively. The corresponding values for `O=C(NCc1ccc(Oc2ccccc2)cc1)[C@H](CSCC1CCCCC1)NC(=O)[C@@H]1CSCN1CCO` are 350 nM and 1100 nM. As for `COc1ccc(CNC(=O)[C@H](CSCC2CCCCC2)NC(=O)c2cscn2)cc1`, the IC50 in assay [3] was 2700 nM; in assay [1], 1900 nM. On to `CC(C)(C)OC(=O)N1CSC[C@H]1C(=O)N[C@@H](CSCC1CCCCC1)C(=O)NCc1ccc(O)cc1`, for which the IC50 in assay [1] was 1800 nM; in assay [2], 2800 nM. On to `O=C(N[C@@H](CSCC1CCCCC1)C(=O)NCc1ccc(Oc2ccccc2)cc1)[C@@H]1CSCN1`, for which the IC50 in assay [1] worked out at 290 nM; in assay [2], 2000 nM. Regarding `COc1ccc(CNC(=O)[C@H](CSCC2CCCCC2)NC(=O)OCC(C)C)cc1`, the IC50 in assay [3] came to 1500 nM; in assay [1] it was 720 nM. In the case of `COCC(=O)N1CSC[C@H]1C(=O)N[C@@H](CSCC1CCCCC1)C(=O)NCc1ccc(Oc2ccccc2)cc1`, the IC50 in assay [1] came out at 120 nM; in assay [2] it was 930 nM. The corresponding values for `COC(=O)N1CSC[C@H]1C(=O)N[C@@H](CSCC1CCCCC1)C(=O)NCc1ccc(Oc2ccccc2)cc1` are 120 nM and 870 nM. On to `CN(C)c1ccc(CNC(=O)[C@H](CSCC2CCCCC2)NC(=O)[C@@H]2CSCN2C(=O)OC(C)(C)C)cc1`, for which the IC50 in assay [1] is 610 nM; in assay [2], 950 nM. As to `COc1ccc(CNC(=O)[C@H](CSCC2CCCCC2)NC(=O)C2CCCCC2)cc1`, the IC50 came out at 1900 nM in assay [3] and 1300 nM in assay [1].

For `COCCN1CSC[C@H]1C(=O)N[C@@H](CSCC1CCCCC1)C(=O)NCc1ccc(Oc2ccccc2)cc1`, the IC50 in assay [1] was 200 nM; in assay [2] it was 600 nM.

`CC(C)(C)OC(=O)N1CSC[C@H]1C(=O)N[C@@H](CSCC1CCCCC1)C(=O)NCc1ccc(Oc2ccccc2)cc1`: in assay [2], the half-maximal inhibitory concentration (IC50) was determined as 1700 nM.
